Assay results published in ChEMBL document CHEMBL2169804, “Novel histone deacetylase 8 ligands without a zinc chelating group: exploring an 'upside-down' binding pose” (Bioorg Med Chem Lett, 2012).
Activity calls are given as the source filed them. No cut-off for these calls is given here.

How the values were obtained:
Histone deacetylase 8 = molecular target: T1, Histone deacetylase 8 (Homo sapiens, UniProt Q9BY41); test: Inhibition of human recombinant HDAC8 using fluor de Lys as substrate preincubated for 5 mins followed by substrate addition measured after 25 mins by microplate reader analysis
T1 sequence (Q9BY41 whole entry): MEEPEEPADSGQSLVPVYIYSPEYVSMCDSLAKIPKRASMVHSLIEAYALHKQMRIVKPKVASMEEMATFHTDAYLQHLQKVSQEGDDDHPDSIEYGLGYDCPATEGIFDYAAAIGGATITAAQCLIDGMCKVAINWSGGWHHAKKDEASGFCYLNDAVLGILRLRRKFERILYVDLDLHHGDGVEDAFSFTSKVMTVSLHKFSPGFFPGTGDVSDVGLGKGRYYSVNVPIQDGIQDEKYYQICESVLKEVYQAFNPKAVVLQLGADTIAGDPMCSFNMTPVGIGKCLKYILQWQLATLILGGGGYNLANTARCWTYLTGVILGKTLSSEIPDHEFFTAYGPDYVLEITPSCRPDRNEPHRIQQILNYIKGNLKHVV

[1] = molecular target: T2, Histone deacetylase 8 (Homo sapiens) (UniProt Q9BY41); test: Binding affinity to human recombinant HDAC8 expressed in Escherichia coli assessed as enzyme biotinylation level at 1.5 uM under non denaturating condition after 3 hrs by Western blot-based photoaffinity labelling method in presence of 37.5 and 75 uM SAHA
T2 sequence (whole entry): T1 sequence (Q9BY41 whole entry)
Method in brief: (§1)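 Probe, or probe plus competitor, preincubated 3 h at room temperature, then irradiated at 254 nm for 3 × 1 min with 1 min rests. For denaturing runs, SDS was added to 2% w/v final and held 30 min at 37 °C.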

Histone deacetylase 3 [2] = molecular target: T3, Histone deacetylase 3 (Homo sapiens, UniProt O15379); test: Inhibition of human recombinant HDAC3 using Boc-Lys(Ac)-AMC as substrate at 66 uM preincubated for 5 mins followed by substrate addition measured after 30 mins by microplate reader analysis
T3 sequence (O15379 whole entry): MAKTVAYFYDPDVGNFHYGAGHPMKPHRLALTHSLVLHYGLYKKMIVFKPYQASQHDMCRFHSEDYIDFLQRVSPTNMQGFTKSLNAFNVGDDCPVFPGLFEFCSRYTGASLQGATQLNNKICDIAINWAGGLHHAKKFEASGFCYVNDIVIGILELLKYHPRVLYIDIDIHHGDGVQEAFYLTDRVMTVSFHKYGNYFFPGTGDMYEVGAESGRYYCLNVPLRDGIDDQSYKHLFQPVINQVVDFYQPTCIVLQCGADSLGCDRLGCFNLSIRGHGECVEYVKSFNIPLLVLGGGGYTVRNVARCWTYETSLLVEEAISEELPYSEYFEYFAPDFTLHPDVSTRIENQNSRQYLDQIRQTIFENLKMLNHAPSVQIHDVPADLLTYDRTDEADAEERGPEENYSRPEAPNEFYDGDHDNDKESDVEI

Histone deacetylase 1 [3] = molecular target: T4, Histone deacetylase 1 (Homo sapiens, UniProt Q13547); test: Inhibition of human recombinant HDAC1 using Boc-Lys(Ac)-AMC as substrate preincubated for 5 mins followed by substrate addition measured after 30 mins by microplate reader analysis
T4 sequence (Q13547 whole entry): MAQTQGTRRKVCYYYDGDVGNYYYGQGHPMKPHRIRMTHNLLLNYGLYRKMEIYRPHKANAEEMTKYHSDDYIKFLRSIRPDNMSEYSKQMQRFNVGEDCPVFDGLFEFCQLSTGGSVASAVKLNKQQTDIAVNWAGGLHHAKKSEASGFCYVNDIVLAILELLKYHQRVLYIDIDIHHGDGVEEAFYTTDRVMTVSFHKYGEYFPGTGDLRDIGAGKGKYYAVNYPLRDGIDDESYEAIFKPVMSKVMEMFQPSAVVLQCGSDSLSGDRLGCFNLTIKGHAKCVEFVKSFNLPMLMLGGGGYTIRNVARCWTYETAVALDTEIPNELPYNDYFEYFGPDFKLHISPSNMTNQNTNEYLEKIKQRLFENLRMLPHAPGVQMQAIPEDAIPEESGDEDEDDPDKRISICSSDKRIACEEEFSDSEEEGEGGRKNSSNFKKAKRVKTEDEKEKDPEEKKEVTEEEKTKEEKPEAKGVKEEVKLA

Histone deacetylase 2 [4] = molecular target: T5, Histone deacetylase 2 (Homo sapiens, UniProt Q92769); test: Inhibition of human recombinant HDAC2 using Boc-Lys(Ac)-AMC as substrate preincubated for 5 mins followed by substrate addition measured after 30 mins by microplate reader analysis
T5 sequence (Q92769 whole entry): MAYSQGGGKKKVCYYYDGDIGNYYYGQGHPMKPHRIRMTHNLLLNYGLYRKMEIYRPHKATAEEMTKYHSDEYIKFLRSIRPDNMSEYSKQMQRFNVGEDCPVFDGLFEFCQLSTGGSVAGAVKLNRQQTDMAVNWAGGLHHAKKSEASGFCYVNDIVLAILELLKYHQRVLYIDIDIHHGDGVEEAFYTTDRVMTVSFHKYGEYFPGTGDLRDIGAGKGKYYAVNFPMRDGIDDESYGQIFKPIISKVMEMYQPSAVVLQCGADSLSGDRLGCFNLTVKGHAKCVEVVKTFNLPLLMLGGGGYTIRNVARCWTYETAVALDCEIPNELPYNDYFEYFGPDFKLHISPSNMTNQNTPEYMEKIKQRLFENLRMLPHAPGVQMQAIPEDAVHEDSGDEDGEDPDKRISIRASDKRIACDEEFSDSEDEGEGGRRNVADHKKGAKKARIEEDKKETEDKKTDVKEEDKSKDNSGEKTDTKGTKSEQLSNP

Histone deacetylase 2 [5] = molecular target: T5, Histone deacetylase 2; test: Inhibition of nuclear HDAC2 in human SH-SY5Y cells assessed as increase in histone H4 acetylation after 24 hrs by Western blot analysis; type: cell-based
Method in brief: (§2)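 SH-SY5Y cells were grown to 80% confluence in 1:1 DMEM:OPTI-MEM with 10% FBS. They were treated with vehicle or compound for 24 h at 37 °C, 5% CO2, then lysed in RIPA buffer with protease and phosphatase inhibitors. Lysate containing 20 µg protein was run by SDS-PAGE and blotted with anti-acetyl α-tubulin or anti-acetyl histone H4 (1:1000) overnight at 4 °C, with anti-GAPDH as reference. Detection was by chemiluminescence on a CCD camera.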

[6] = molecular target: T2, Histone deacetylase 8 (Homo sapiens); test: Binding affinity to human recombinant HDAC8 expressed in Escherichia coli assessed as enzyme biotinylation level at 5 uM preincubated for 3 hrs followed by denaturation measured after 60 mins by Western blot-based photoaffinity labelling method in presence of 250 uM 7-[4-(3,5-Dimethyl-benzyloxy)phenylcarbamoyl]heptanoic acid methyl ester; method in brief: as §1
Histone deacetylase 3 [7] = molecular target: T3, Histone deacetylase 3; test: Inhibition of nuclear HDAC3 in human SH-SY5Y cells assessed as increase in histone H4 acetylation after 24 hrs by Western blot analysis; type: cell-based; method in brief: as §2
[8] = molecular target: T2, Histone deacetylase 8 (Homo sapiens); test: Binding affinity to human recombinant HDAC8 expressed in Escherichia coli assessed as enzyme biotinylation level at 1.5 uM under non denaturating condition after 3 hrs by Western blot-based photoaffinity labelling method in presence of 7-[4-(3,5-Dimethyl-benzyloxy)phenylcarbamoyl]heptanoic acid methyl ester; method in brief: as §1
Histone deacetylase 1 [9] = molecular target: T4, Histone deacetylase 1; test: Inhibition of nuclear HDAC1 in human SH-SY5Y cells assessed as increase in histone H4 acetylation after 24 hrs by Western blot analysis; type: cell-based; method in brief: as §2
[10] = molecular target: T6, Protein deacetylase HDAC6 (Homo sapiens) (UniProt Q9UBN7); test: Inhibition of cytoplasmic HDAC6 in human SH-SY5Y cells assessed as alpha-tubulin acetylation at 31.25 to 125 uM after 24 hrs by Western blot analysis; type: cell-based; method in brief: as §2
T6 sequence (whole entry): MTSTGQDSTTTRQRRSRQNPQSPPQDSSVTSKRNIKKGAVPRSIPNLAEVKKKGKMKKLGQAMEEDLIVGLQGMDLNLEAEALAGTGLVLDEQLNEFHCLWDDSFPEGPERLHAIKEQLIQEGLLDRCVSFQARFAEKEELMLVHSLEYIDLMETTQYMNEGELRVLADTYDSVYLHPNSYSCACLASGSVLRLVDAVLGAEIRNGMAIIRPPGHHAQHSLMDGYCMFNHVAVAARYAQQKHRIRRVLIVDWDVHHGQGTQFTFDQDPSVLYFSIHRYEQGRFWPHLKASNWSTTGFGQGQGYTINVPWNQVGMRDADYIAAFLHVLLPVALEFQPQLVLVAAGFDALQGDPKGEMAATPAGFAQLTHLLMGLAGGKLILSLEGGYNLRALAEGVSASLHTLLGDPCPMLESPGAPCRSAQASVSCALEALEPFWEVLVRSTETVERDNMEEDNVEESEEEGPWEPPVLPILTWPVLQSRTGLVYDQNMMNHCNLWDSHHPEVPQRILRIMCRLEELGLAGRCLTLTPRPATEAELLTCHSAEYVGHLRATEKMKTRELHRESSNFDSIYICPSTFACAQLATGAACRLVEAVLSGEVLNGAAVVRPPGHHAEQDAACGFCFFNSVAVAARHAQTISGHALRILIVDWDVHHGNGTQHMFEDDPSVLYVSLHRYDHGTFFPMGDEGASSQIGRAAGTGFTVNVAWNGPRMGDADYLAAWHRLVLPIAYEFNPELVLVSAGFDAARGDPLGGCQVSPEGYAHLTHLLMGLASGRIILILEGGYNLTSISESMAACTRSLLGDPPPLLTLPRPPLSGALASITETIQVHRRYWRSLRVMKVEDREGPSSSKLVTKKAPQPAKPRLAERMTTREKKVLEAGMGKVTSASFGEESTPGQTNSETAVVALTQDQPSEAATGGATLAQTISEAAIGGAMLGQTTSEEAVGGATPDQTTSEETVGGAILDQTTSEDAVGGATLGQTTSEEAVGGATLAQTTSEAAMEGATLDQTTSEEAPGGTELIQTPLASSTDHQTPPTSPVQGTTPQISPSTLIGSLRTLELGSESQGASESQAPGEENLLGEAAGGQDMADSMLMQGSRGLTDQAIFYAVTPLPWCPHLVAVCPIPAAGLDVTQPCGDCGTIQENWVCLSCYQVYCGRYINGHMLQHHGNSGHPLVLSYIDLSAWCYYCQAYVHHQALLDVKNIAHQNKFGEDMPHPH

[11] = molecular target: T2, Histone deacetylase 8 (Homo sapiens); test: Binding affinity to human recombinant HDAC8 expressed in Escherichia coli assessed as enzyme biotinylation level at 1.5 uM under non denaturating condition after 3 hrs by Western blot-based photoaffinity labelling method in presence of 37.5 and 75 uM PCI34051; method in brief: as §1
[12] = molecular target: T2, Histone deacetylase 8 (Homo sapiens); test: Inhibition of nuclear HDAC8 in human SH-SY5Y cells assessed as increase in histone H4 acetylation after 24 hrs by Western blot analysis; type: cell-based; method in brief: as §2
[13] = molecular target: T2, Histone deacetylase 8 (Homo sapiens); test: Binding affinity to human recombinant HDAC8 expressed in Escherichia coli assessed as enzyme biotinylation level at 1.5 uM under non denaturating condition after 3 hrs by Western blot-based photoaffinity labelling method in presence of 37.5 and 75 uM TSA; method in brief: as §1
[14] = molecular target: T2, Histone deacetylase 8 (Homo sapiens); test: Inhibition of human recombinant HDAC8 using fluor de Lys as substrate assessed as residual activity at 66 uM preincubated for 5 mins followed by substrate addition measured after 25 mins by microplate reader analysis
[15] = molecular target: T2, Histone deacetylase 8 (Homo sapiens); test: Binding affinity to human recombinant HDAC8 expressed in Escherichia coli assessed as enzyme biotinylation level at 5 uM preincubated for 3 hrs followed by denaturation measured after 60 mins by Western blot-based photoaffinity labelling method in presence of 250 uM TSA; method in brief: as §1
[16] = molecular target: T2, Histone deacetylase 8 (Homo sapiens); test: Binding affinity to human recombinant HDAC8 expressed in Escherichia coli assessed as increase in enzyme biotinylation level at […] under non denaturating condition after 3 hrs by Western blot-based photoaffinity labelling method
[17] = molecular target: T2, Histone deacetylase 8 (Homo sapiens); test: Binding affinity to human recombinant HDAC8 expressed in Escherichia coli assessed as enzyme biotinylation level at 5 uM preincubated for 3 hrs followed by denaturation measured after 60 mins by Western blot-based photoaffinity labelling method in presence of 250 uM SAHA; method in brief: as §1
[18] = molecular target: T2, Histone deacetylase 8 (Homo sapiens); test: Binding affinity to human recombinant HDAC8 expressed in Escherichia coli assessed as increase in enzyme biotinylation level at 5 uM preincubated for 3 hrs followed by denaturation measured after 60 mins by Western blot-based photoaffinity labelling method in presence of 5 uM SAHA; method in brief: as §1
[19] = molecular target: T2, Histone deacetylase 8 (Homo sapiens); test: Binding affinity to human recombinant HDAC8 expressed in Escherichia coli assessed as increase in enzyme biotinylation level at […] preincubated for 3 hrs followed by denaturation measured after 60 mins by Western blot-based photoaffinity labelling method
[20] = molecular target: T2, Histone deacetylase 8 (Homo sapiens); test: Binding affinity to human recombinant HDAC8 expressed in Escherichia coli assessed as increase in enzyme biotinylation level preincubated for 3 hrs followed by denaturation measured after 60 mins by Western blot-based photoaffinity labelling method; method in brief: as §1
[21] = molecular target: T2, Histone deacetylase 8 (Homo sapiens); test: Binding affinity to human recombinant HDAC8 expressed in Escherichia coli assessed as enzyme biotinylation level at 5 uM preincubated for 3 hrs followed by denaturation measured after 60 mins by Western blot-based photoaffinity labelling method in presence of 250 uM PCI34051; method in brief: as §1
[22] = molecular target: T6, Protein deacetylase HDAC6 (Homo sapiens); test: Inhibition of cytoplasmic HDAC6 in human SH-SY5Y cells assessed as alpha-tubulin acetylation at 1 uM after 24 hrs by Western blot analysis; type: cell-based; method in brief: as §2
Histone deacetylase 3 [23] = molecular target: T3, Histone deacetylase 3; test: Inhibition of human recombinant HDAC3 using Boc-Lys(Ac)-AMC as substrate preincubated for 5 mins followed by substrate addition measured after 30 mins by microplate reader analysis
[24] = molecular target: T2, Histone deacetylase 8 (Homo sapiens); test: Binding affinity to human recombinant HDAC8 expressed in Escherichia coli assessed as enzyme biotinylation level at […] preincubated for 3 hrs followed by denaturation measured after 60 mins by Western blot-based photoaffinity labelling method in presence of 0.25 and […] SAHA

COC(=O)CCCCCCC(=O)Nc1cnn(Cc2cc(CN=[N+]=[N-])cc(N=[N+]=[N-])c2)c1
IC50 (Histone deacetylase 8; read-out: IC50): 36 µM

COC(=O)CCCCCCC(=O)Nc1ccc(OCc2cc(C)cc(C)c2)cc1
IC50 (Histone deacetylase 8; read-out: IC50): 47.8 µM

CCCCCCCC(=O)Nc1ccc(OCc2cc(C)cc(C)c2)cc1
IC50 (Histone deacetylase 8): Not Active

COc1cc(COc2ccc(NC(=O)CCCCCCC(=O)OCc3ccc(CN=[N+]=[N-])cc3)cc2)cc(N=[N+]=[N-])c1
Activity [1]: inactive
inhibition (Histone deacetylase 3 [2]): inactive
IC50 (Histone deacetylase 1 [3]): 86 µM
IC50 (Histone deacetylase 2 [4]): 79 µM
IC50 (Histone deacetylase 8; read-out: IC50): 28 µM
inhibition (Histone deacetylase 2 [5]): Dose-dependent effect
Activity [6]: inactive
inhibition (Histone deacetylase 3 [7]): Dose-dependent effect
Activity [8]: inactive
inhibition (Histone deacetylase 1 [9]): Dose-dependent effect
inhibition [10]: inactive
Activity [11]: inactive
inhibition [12]: Dose-dependent effect
Activity [13]: inactive

COC(=O)CCCCCCC(=O)Nc1ccc(OCc2ccccc2)cc1
Activity [14]: > 50%
IC50 (Histone deacetylase 8): Not Active

COC(=O)CCCCCCC(=O)Nc1ccc(OCc2cc(CN=[N+]=[N-])cc(N=[N+]=[N-])c2)cc1
Activity [15]: inactive
Activity [16]: Active
Activity [17]: inactive
IC50 (Histone deacetylase 8; read-out: IC50): 37.4 µM
Activity [18]: Active
Activity [19]: Active
Activity [6]: inactive
Activity [20]: Dose-dependent effect
Activity [21]: inactive

CC(C)(C)OC(=O)CCCCCCC(=O)Nc1ccc(OCc2cc(CN=[N+]=[N-])cc(N=[N+]=[N-])c2)cc1
IC50 (Histone deacetylase 8; read-out: IC50): 42.6 µM

O=C(NO)c1ccc(Cn2c3ccccc3c3ccccc32)cc1
inhibition [22]: Active

COc1cc(COc2ccc(NC(=O)CCCCCCC(=O)OCCN=[N+]=[N-])cc2)cc(N=[N+]=[N-])c1
inhibition (Histone deacetylase 3 [2]): inactive
IC50 (Histone deacetylase 1 [3]): 111 µM
IC50 (Histone deacetylase 2 [4]): 72 µM
IC50 (Histone deacetylase 8; read-out: IC50): 67.5 µM
Activity [20]: Dose-dependent effect

Cc1cc(C)cc(COc2ccc(NC(=O)CCCCCCC(=O)OC(C)(C)C)cc2)c1
IC50 (Histone deacetylase 8; read-out: IC50): 53.2 µM

[N-]=[N+]=NCc1cc(COc2ccc(NC(=O)CCCCCCC(=O)NO)cc2)cc(N=[N+]=[N-])c1
Ki (Histone deacetylase 3 [23]): 740 nM
Activity [20]: Dose-dependent effect
Activity [24]: inactive

[N-]=[N+]=NCc1cc(Cn2cc(NC(=O)CCCCCCC(=O)NO)cn2)cc(N=[N+]=[N-])c1
Ki (Histone deacetylase 3 [23]): 64 nM

[N-]=[N+]=NCc1cc(N=[N+]=[N-])cc(C(=O)Nc2ccc(-c3cc(C(=O)NCCCCCCC(=O)NO)no3)cc2)c1
Ki (Histone deacetylase 3 [23]): 23 nM

COC(=O)CCCCCCNC(=O)c1cc(-c2ccc(NC(=O)c3cc(CN=[N+]=[N-])cc(N=[N+]=[N-])c3)cc2)on1
IC50 (Histone deacetylase 8; read-out: IC50): 47.1 µM
